Read-outs that look alike come from different tables or passages of the source.
Tests used:
[1] = target: Recombinant M. tuberculosis MbtI (Mycobacterium tuberculosis, UniProt P9WFX1); test: biochemical; details: for remaining activity at 100 µM: pH 7.5, read-out: Residual activity at 100 µM (%)
Cell viability assay = type: cell-based; details: human, MRC5 human fibroblast lung cells
How it was run: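 MRC5 human lung fibroblasts were kept at 37 °C in humidified 5% CO2 and seeded in 96-well plates. The next day, vehicle or test compound was added at 200 to 0.01 µM.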

Chain of Recombinant M. tuberculosis MbtI (P9WFX1 whole entry): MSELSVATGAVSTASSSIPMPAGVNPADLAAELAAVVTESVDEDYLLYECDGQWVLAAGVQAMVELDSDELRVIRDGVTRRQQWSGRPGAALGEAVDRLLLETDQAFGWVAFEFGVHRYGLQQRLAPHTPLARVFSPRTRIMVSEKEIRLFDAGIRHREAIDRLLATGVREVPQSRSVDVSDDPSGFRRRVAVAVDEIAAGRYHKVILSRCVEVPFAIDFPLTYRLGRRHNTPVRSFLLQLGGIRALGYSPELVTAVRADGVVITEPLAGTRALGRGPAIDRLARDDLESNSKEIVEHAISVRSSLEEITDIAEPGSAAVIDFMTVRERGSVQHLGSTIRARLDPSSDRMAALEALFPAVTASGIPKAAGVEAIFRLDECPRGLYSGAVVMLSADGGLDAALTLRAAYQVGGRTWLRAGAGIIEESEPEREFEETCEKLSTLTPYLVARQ

| SMILES | IC50 [1] [µM] | remaining activity at 100 µM [1] [%] | Residual activity at 100 µM (%) ([1]; compound at 100 µM, 50 µM chorismic acid, 37 °C, pH 7.5) | IC50 ([1]; read-out: MbtI IC50) [µM] | IC50 at 96 h (Cell viability assay) [µM] |
| --- | --- | --- | --- | --- | --- |
| O=C(O)c1ccc(-c2ccc(C(F)(F)F)cc2F)o1 [1b] | 27.6 ± 7.3 | 6.1 ± 1.1 | – | – | – |
| O=C(O)c1ccc(-c2ccc(C(F)(F)F)cc2Br)o1 [1c] | – | 38 ± 3.7 | – | – | – |
| O=C(O)c1ccc(-c2ccc(C(F)(F)F)cc2O)o1 [1d] | 35.9 ± 10.3 | 16.8 ± 2.7 | – | – | – |
| Cc1cc(C(F)(F)F)ccc1-c1ccc(C(=O)O)o1 [1e] | 31.5 ± 9.6 | 19.3 ± 2.2 | – | – | – |
| Nc1cc(C(F)(F)F)ccc1-c1ccc(C(=O)O)o1 [1f] | 34.6 ± 10.9 | 13.1 ± 2.4 | – | – | – |
| N#Cc1cc(C(F)(F)F)ccc1-c1ccc(C(=O)O)o1 [1g, 5-(2-cyano-4-(trifluoromethyl)phenyl)furan-2-carboxylic acid] | 18.5 ± 3.2 | 5.7 ± 1.5 | – | – | – |
| O=C(O)c1ccc(-c2ccc([N+](=O)[O-])cc2Br)o1 [1j] | – | 32.1 ± 2.4 | – | – | – |
| O=C(O)c1ccc(-c2ccc([N+](=O)[O-])cc2F)o1 [1k] | – | 26.4 ± 4.8 | – | – | – |
| O=C(O)c1ccc(-c2ccc([N+](=O)[O-])cc2O)o1 [1l] | 29.8 ± 4.2 | 13.9 ± 4 | – | – | – |
| Cc1cc([N+](=O)[O-])ccc1-c1ccc(C(=O)O)o1 [1m] | 28.5 ± 1.5 | 13.2 ± 5.8 | – | – | – |
| Nc1cc([N+](=O)[O-])ccc1-c1ccc(C(=O)O)o1 [1n] | 24.2 ± 5.4 | 13.5 ± 3.8 | – | – | – |
| N#Cc1cc([N+](=O)[O-])ccc1-c1ccc(C(=O)O)o1 [1o, 5-(2-cyano-4-nitro-phenyl)furan-2-carboxylate] | – | – | 5.0 ± 1.9 | 24.4 ± 5.9 | – |
| O=C(O)c1ccc(-c2ccc([N+](=O)[O-])cc2C(F)(F)F)o1 [1p] | – | 25.1 ± 3.7 | – | – | > 100 |
